Compound activity deposited in PubChem BioAssay by Johns Hopkins Ion Channel Center.
This is a sample that favours compounds with a hit; in the whole collection about 3.5% have one here.
RGS4 act – potentiators or activators of RGS4; AID 463111; B-score at 10 µM; HEK293 M3R/inducible RGS4, carbachol calcium flux Fluo4; hits give low values; actives 0.92% (n = 310,000);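 active = B-score of the integrated calcium signal more than 4 SD below the library mean, with starting fluorescence not abnormally high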;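 note: negative B-score means reduced calcium response which marks RGS4 activation or potentiation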
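Material: Inducible-RGS4 HEK293 cells carrying M3 receptor; also added: carbachol at ECmax as muscarinic agonist stimulus; incubation: compound preincubation 20 min at room temperature before agonist; signal: Fluo4-AM (2 µM) calcium-flux fluorescence, kinetic read; measure: integrated calcium ratio converted to B score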
MrgX1 antagonist – antagonists of human MrgX1 receptor; MRGX1-HEK293 calcium flux, Fluo-4, BAM8-22 antagonism; hits give low values; B-score at 10 µM; actives 1.3% (n = 310,000);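 active = calcium-response B-score plate-corrected more than 3 library SD below zero, starting fluorescence within 5 deviations, no agonist response on first addition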;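 note: peak minus trough fluorescence over baseline after final BAM8-22 challenge near maximal dose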
Target sequence (Q96LB2 whole entry, looked up): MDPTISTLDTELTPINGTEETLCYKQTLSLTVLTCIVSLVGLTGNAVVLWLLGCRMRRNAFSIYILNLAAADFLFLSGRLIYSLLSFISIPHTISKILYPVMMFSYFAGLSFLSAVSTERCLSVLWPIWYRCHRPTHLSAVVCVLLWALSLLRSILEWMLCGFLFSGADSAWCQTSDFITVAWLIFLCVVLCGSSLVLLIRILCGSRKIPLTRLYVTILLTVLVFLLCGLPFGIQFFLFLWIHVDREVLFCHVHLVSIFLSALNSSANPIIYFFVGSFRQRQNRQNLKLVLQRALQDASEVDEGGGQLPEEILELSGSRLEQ
MrgX1 PAM – human MrgX1 positive allosteric modulation, primary screen; MrgX1-HEK293, Fluo-4 calcium flux, FDSS; hits give high values; B-score at 10 µM; actives 0.63% (n = 310,000);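 active = plate-corrected calcium response at least 3 library SD above typical, normal starting fluorescence, not activating the receptor alone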;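 note: compound read alongside a low EC10 to EC30 dose of BAM8-22 agonist; peak minus trough fluorescence over baseline measured at the second addition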
MrgX1 ag – human MrgX1 receptor agonism, primary screen; Q96LB2; MrgX1-HEK293 cells, Fluo-4 calcium fluorescence, agonist mode; hits give high values; B-score at 10 µM; actives 0.44% (n = 310,000);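 active = calcium response B-score plate-corrected fluorescence ratio at least 3 library SD, with starting fluorescence B-score inside 5 SD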
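Test system: HEK293 cells stably expressing human MrgX1 receptor; amount: 15,000 cells per well; doses: compound delivered in addition one of three; times: overnight plating before 1 h dye loading; detection: Fluo-4 NW calcium-flux fluorescence, kinetic read; read-out basis: B-scored fluorescence response ratio; controls: positive and negative controls per plate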
RGS4 block – inhibitors of human RGS4. AID 463165. actives 0.45% (n = 310,000). HEK293 M3R/RGS4 inducible, Fluo-4 calcium flux; hits give high values; triggered by carbachol at its EC20. P49798. B-score at 10 µM;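 active = B-score, a plate-corrected calcium signal, over three deviations above library mean, with baseline fluorescence within five deviations of library mean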;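 note: RGS4 expression induced by doxycycline in cells with stable M3 receptor; B-score is computed from the integrated fluorescence ratio over baseline after carbachol; higher B-score means a larger calcium signal and so more RGS4 inhibition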
Target sequence (P49798 whole entry, looked up): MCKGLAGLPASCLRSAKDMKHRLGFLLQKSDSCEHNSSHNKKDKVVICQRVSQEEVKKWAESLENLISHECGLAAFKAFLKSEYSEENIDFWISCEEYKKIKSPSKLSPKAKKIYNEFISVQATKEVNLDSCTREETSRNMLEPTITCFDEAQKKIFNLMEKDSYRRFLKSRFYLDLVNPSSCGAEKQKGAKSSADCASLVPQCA
RGS4 inh valid – validation of RGS4 inhibitors; shares compounds with RGS4 block; calcium response, % at 10 µM; HEK293 M3R/RGS4, carbachol calcium Fluo-4 fluorescence; carbachol added at its EC20; 0 = buffer wells, 100 = carbachol control; actives 65% (n = 1,700);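 active = duplicate-averaged calcium response above the buffer-only control mean plus 5 SD of those controls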;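 note: integrated fluorescence ratio F max minus min over baseline F0; higher response in RGS4-induced cells means RGS4 inhibition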
RGS4 uninduced – counter-screen for RGS4 inhibitors: effect in non-induced cells. activity (percent), % at 10 µM. HEK293 M3R non-induced, carbachol calcium Fluo-4; submaximal (EC20) carbachol stimulus; buffer wells 0%, carbachol control wells 100%. actives 20% (n = 1,900). shares compounds with RGS4 block; call rule not given here;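 note: RGS4 induction absent so cells express M3R without RGS4; higher means more calcium signal and flags a non-specific hit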
RGS4 inh ctr2 – second RGS4 inhibitor counter-screen in uninduced cells lacking carbachol. actives 22% (n = 1,900). HEK293 M3R/RGS4 non-induced, Fluo-4 calcium, no carbachol; normalised: buffer wells 0%, carbachol wells 100%. shares compounds with RGS4 block. calcium response (agonist-mode artifact), % at 10 µM;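 active = duplicate-averaged calcium rise in uninduced cells above buffer wells' mean plus 5 SD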
Large screens that a line does not name were inactive (follow-up assays come after a bar, where shown).

O=c1[nH]c(=O)n(Cc2ccco2)c2c1C(C(F)(F)F)(C(F)(F)F)N=C(c1ccc(F)cc1)N2	none | RGS4 inh valid inactive | RGS4 uninduced inactive | RGS4 inh ctr2 inactive
Cc1cc(C2(c3ccc(O)c(C)c3)C(=O)N(C)c3ccc(Br)cc32)ccc1O	RGS4 block 12.8 | RGS4 inh valid 28.0% | RGS4 uninduced inactive | RGS4 inh ctr2 inactive
O=C(c1ccc(F)c(F)c1)N1CCCc2ccccc21	none
CC(=O)C1=C(C)NC(=S)NC1c1cccc([N+](=O)[O-])c1 (centres undefined)	MrgX1 PAM 6.5 | RGS4 uninduced inactive | RGS4 inh ctr2 inactive
CC(NC(=O)/C(C#N)=C/c1ccc(Cl)c([N+](=O)[O-])c1)c1ccccc1 (centres undefined)	MrgX1 PAM 8.91, RGS4 block 49.3 | RGS4 inh valid 22.5% | RGS4 uninduced inactive | RGS4 inh ctr2 31.0%
Cc1ccc(N(Cc2cc3ccccc3[nH]c2=O)C(=O)c2cccs2)cc1C	none
O=C(Oc1cccc2cccnc12)c1ccc(N2C(=O)C3C4CCC(C4)C3C2=O)cc1 (centres undefined)	none | RGS4 uninduced inactive | RGS4 inh ctr2 7.0%
COc1nc(Oc2ccc(C(=O)O)cc2)nc(Oc2ccc(C(=O)O)cc2)n1	none
Cc1ccc(/C=C2\SC(=S)N(c3cccnc3)C2=O)o1	none
COc1ccc(-c2nnc(Nc3ccc(OC)c(C(=O)N4CCCCC4)c3)c3ccccc23)cc1	none | RGS4 uninduced inactive | RGS4 inh ctr2 inactive
CCCC(=O)Nc1ccc(C=C(C(C)=O)C(C)=O)cc1	RGS4 block 16.5 | RGS4 inh valid 31.5% | RGS4 uninduced 30.0% | RGS4 inh ctr2 inactive
CC(C)(C)NCC(O)(c1ccc(Cl)cc1)c1ccc(Cl)cc1	none
CC1(C)Cc2cccc(C(=O)Nc3ccc(F)cc3F)c2O1	none
CN(c1cccc(NC(=O)CN(c2ccc(Cl)c(Cl)c2)S(=O)(=O)c2ccccc2)c1)S(C)(=O)=O	none
COc1ccc(OCCSc2nnc(Cc3cccc4ccccc34)n2N)cc1	none | RGS4 uninduced inactive | RGS4 inh ctr2 inactive
COC(=O)C1=C(CS(=O)(=O)c2ccccc2)NC(=O)NC1c1ccc(OC)c(OC)c1 (centres undefined)	none | RGS4 inh valid inactive | RGS4 uninduced inactive | RGS4 inh ctr2 inactive
COc1cccc(-c2c(C(=O)N/N=C/c3cccs3)nnn2-c2nonc2N)c1	MrgX1 antagonist -7.6 | RGS4 uninduced 40% | RGS4 inh ctr2 inactive
CCCCCOc1ccc(Br)cc1CSC(=N)N	none (no result: MrgX1 antagonist, MrgX1 PAM, MrgX1 ag)
CCOC(=O)[C@@H]1[C@H]2COc3ccccc3[C@H]2N2C(=O)N(c3ccc(Cl)cc3)C(=O)[C@@]12C	RGS4 block 6.01 | RGS4 inh valid 15.5% | RGS4 uninduced inactive | RGS4 inh ctr2 inactive
COc1cc(C(O)CO)ccc1O (centres undefined)	none (no result: RGS4 act, RGS4 block)
COCc1c(C(=O)N/N=C/c2ccncc2)nnn1-c1nonc1N	none
CCOCCCNC1=C(Cl)C(=O)c2ccccc2C1=O	RGS4 block 5.5 | RGS4 inh valid 30% | RGS4 uninduced inactive | RGS4 inh ctr2 inactive
Cn1c2ccccc2c2c(C(=O)NCc3ccco3)cn(C3CCCCC3)c(=O)c21	none | RGS4 inh valid inactive | RGS4 uninduced inactive | RGS4 inh ctr2 inactive
CNCCCOc1ccc(C(C)(C)c2ccccc2)cc1	none (no result: MrgX1 antagonist, MrgX1 PAM, MrgX1 ag)
CCN(c1ccccc1)S(=O)(=O)c1cc(NC(=O)CSc2n[nH]c(=O)[nH]c2=O)ccc1Cl	none
CCc1nnc(NS(=O)(=O)c2ccc(N=Cc3c(C)[nH]n(-c4ccc(C)c(C)c4)c3=O)cc2)s1	none | RGS4 inh valid inactive | RGS4 uninduced inactive | RGS4 inh ctr2 inactive
Cc1cccc(C)c1NC(=O)NNC(=O)c1cc(C(C)(C)C)nn1Cc1ccccc1	none
